Test results taken from ChEMBL document CHEMBL4622996, “Discovery of Vixotrigine: A Novel Use-Dependent Sodium Channel Blocker for the Treatment of Trigeminal Neuralgia” (ACS Med Chem Lett, 2020).

Legend:
[1] = Plasma concentration in rat after measuring the spontaneous locomotor activity at 60 mg/kg, po measured after 60 mins post dose; type: ADME, organism-based
Summary of the method: (§1)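 Male rats, spontaneous locomotor activity test; oral doses 60, 100 or 300 mg/kg given 30 min before the session; plasma sampled 60 min postdose at 60 mg/kg.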

[2] = Cmax in rat at 3 mg/kg, po; type: ADME, organism-based; design: dose 3 mg/kg, route oral; settings: in vivo
Cytochrome P450 1A2 = target: T1, Cytochrome P450 1A2 (Homo sapiens, UniProt P05177); test: Inhibition of CYP1A2 (unknown origin); type: ADME
T1 sequence (P05177 whole entry): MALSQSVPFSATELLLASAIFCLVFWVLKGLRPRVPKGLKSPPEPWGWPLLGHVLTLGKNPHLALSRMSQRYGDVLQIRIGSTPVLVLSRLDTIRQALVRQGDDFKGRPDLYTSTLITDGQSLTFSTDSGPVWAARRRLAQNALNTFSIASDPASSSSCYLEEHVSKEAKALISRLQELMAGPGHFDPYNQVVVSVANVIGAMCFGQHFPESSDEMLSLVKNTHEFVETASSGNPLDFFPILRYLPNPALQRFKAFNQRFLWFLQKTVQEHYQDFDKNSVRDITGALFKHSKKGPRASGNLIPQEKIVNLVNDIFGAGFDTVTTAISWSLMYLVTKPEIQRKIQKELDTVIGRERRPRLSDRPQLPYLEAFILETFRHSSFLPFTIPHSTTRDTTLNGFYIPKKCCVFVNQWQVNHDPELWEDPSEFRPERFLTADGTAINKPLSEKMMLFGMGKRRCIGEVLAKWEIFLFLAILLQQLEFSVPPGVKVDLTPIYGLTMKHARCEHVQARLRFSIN

[3] = Volume of distribution in steady state in monkey at 0.5 mg/kg, iv; type: ADME, organism-based, Macaca mulatta; settings: rhesus monkey, in vivo, read-out: Vdss
[4] = Cmax in monkey at 3 mg/kg, po; type: ADME, organism-based, Macaca mulatta; design: dose 3 mg/kg, route oral; settings: rhesus monkey, in vivo
[5] = Free plasma concentration in rat model of chronic constriction injury-induced neuropathic pain at 5 mg/kg, po BID administered 22 days post surgery and measured on day 8 at 0.5 hrs post-dose; type: ADME, organism-based; settings: in vivo
Summary of the method: (§2)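 Chronic constriction injury neuropathic pain model in rat; oral dosing at 0.5 or 5 mg/kg BID starting day 22; mechanical allodynia read after 6 and 8 days of dosing; gabapentin 30 mg/kg po BID as positive control. Free plasma levels sampled on day 8, 0.5 h postdose.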

[6] = Half life in rat at 0.5 mg/kg, iv; type: ADME, organism-based; settings: in vivo
[7] = Oral bioavailability in rat at 3 mg/kg; type: ADME, organism-based; settings: in vivo
[8] = Toxicity in rat assessed as sedation by measuring spontaneous locomotor activity at 60 mg/kg, po; type: organism-based; settings: in vivo; summary of the method: as §1
Cytochrome P450 2C19 = Cytochrome P450 2C19 (Homo sapiens, UniProt P33261); test: Inhibition of CYP2C19 (unknown origin); type: ADME
[9] = Total blood clearance in dog blood at 0.5 mg/kg, iv; type: ADME, organism-based, Canis lupus familiaris
[10] = Oral bioavailability in dog at 3 mg/kg; type: ADME, organism-based, Canis lupus familiaris; settings: in vivo
Cytochrome P450 2C8 = target: T2, Cytochrome P450 2C8 (Homo sapiens, UniProt P10632); test: Inhibition of CYP2C8 (unknown origin); type: ADME
T2 sequence (P10632 whole entry): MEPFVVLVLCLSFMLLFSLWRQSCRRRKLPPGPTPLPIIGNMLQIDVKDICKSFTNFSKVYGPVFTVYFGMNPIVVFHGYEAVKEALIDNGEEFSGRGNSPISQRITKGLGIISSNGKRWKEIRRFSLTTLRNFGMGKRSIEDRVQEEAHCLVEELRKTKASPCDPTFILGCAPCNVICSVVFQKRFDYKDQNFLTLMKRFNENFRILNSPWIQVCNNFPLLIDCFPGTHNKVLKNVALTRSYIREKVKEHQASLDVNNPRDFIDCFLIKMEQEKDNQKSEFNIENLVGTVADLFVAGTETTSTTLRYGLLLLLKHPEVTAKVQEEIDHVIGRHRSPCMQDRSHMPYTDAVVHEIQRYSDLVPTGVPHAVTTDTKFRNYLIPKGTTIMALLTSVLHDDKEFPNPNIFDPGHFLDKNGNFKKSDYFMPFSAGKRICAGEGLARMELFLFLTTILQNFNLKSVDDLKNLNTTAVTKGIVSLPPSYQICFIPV

[11] = target: Voltage-gated inwardly rectifying potassium channel KCNH2 (Homo sapiens, UniProt Q12809); test: Inhibition of human ERG
[12] = Tmax in monkey at 3 mg/kg, po; type: ADME, organism-based, Macaca mulatta; settings: rhesus monkey, in vivo
[13] = Half life in dog at 0.5 mg/kg, iv; type: ADME, organism-based, Canis lupus familiaris; settings: in vivo
Cytochrome P450 2D6 = Cytochrome P450 2D6 (Homo sapiens, UniProt P10635); test: Inhibition of CYP2D6 (unknown origin); type: ADME
[14] = target: T3, Broad substrate specificity ATP-binding cassette transporter ABCG2 (Homo sapiens, UniProt Q9UNQ0); test: Inhibition of BCRP (unknown origin)
T3 sequence (Q9UNQ0 whole entry): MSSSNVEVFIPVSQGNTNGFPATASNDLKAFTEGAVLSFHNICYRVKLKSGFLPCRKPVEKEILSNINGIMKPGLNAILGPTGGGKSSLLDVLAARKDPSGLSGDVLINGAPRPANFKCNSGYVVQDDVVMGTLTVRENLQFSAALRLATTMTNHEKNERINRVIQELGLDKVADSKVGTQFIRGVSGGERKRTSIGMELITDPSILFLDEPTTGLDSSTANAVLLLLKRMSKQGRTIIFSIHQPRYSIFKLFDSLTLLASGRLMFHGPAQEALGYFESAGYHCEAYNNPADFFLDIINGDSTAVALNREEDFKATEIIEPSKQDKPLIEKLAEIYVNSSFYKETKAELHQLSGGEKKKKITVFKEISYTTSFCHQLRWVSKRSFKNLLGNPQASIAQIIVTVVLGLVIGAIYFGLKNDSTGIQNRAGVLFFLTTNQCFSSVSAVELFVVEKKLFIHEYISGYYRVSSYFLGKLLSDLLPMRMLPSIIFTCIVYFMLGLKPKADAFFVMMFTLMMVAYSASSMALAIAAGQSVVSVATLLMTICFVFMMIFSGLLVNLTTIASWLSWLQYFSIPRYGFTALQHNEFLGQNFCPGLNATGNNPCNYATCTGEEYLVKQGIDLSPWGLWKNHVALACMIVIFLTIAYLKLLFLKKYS

[15] = Aqueous solubility of compound in HCl salt : water; type: physicochemical
Rattus norvegicus = test: Antiinflammatory activity in complete Freund's adjuvant-induced rat model assessed as inhibition of CFA-induced hypersensitivity to pain administered orally at a single dose; type: functional; settings: po
[16] = Toxicity in rat assessed as sedation by measuring spontaneous locomotor activity at 100 to 300 mg/kg, po; type: organism-based; settings: in vivo; summary of the method: as §1
[17] = Volume of distribution in steady state in dog at 0.5 mg/kg, iv; type: ADME, organism-based, Canis lupus familiaris; settings: in vivo, read-out: Vdss
[18] = Aqueous solubility of the compound in FeSSIF; type: physicochemical
[19] = Volume of distribution in steady state in rat at 0.5 mg/kg, iv; type: ADME, organism-based; settings: in vivo, read-out: Vdss
[20] = Free plasma concentration in rat model of chronic constriction injury-induced neuropathic pain at 0.5 mg/kg, po BID administered 22 days post surgery and measured on day 8 at 0.5 hrs post-dose; type: ADME, organism-based; settings: in vivo; summary of the method: as §2
[21] = Cmax in dog at 3 mg/kg, po; type: ADME, organism-based, Canis lupus familiaris; design: dose 3 mg/kg, route oral; settings: in vivo

Sequence of Cytochrome P450 2D6 (P10635 whole entry): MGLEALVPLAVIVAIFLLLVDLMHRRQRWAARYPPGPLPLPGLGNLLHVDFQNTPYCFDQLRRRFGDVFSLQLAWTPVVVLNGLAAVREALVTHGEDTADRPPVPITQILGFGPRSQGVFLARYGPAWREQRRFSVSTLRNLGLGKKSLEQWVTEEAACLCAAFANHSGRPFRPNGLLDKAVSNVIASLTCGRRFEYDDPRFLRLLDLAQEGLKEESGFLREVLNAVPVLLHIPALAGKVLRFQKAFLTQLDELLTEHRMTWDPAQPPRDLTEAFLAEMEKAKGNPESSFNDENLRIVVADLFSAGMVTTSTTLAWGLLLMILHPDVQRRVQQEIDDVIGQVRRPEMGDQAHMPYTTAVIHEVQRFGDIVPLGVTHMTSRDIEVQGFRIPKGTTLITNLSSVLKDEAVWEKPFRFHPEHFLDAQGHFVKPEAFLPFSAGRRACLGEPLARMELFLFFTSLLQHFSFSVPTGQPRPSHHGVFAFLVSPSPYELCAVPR
Sequence of Voltage-gated inwardly rectifying potassium channel KCNH2 (Q12809 whole entry): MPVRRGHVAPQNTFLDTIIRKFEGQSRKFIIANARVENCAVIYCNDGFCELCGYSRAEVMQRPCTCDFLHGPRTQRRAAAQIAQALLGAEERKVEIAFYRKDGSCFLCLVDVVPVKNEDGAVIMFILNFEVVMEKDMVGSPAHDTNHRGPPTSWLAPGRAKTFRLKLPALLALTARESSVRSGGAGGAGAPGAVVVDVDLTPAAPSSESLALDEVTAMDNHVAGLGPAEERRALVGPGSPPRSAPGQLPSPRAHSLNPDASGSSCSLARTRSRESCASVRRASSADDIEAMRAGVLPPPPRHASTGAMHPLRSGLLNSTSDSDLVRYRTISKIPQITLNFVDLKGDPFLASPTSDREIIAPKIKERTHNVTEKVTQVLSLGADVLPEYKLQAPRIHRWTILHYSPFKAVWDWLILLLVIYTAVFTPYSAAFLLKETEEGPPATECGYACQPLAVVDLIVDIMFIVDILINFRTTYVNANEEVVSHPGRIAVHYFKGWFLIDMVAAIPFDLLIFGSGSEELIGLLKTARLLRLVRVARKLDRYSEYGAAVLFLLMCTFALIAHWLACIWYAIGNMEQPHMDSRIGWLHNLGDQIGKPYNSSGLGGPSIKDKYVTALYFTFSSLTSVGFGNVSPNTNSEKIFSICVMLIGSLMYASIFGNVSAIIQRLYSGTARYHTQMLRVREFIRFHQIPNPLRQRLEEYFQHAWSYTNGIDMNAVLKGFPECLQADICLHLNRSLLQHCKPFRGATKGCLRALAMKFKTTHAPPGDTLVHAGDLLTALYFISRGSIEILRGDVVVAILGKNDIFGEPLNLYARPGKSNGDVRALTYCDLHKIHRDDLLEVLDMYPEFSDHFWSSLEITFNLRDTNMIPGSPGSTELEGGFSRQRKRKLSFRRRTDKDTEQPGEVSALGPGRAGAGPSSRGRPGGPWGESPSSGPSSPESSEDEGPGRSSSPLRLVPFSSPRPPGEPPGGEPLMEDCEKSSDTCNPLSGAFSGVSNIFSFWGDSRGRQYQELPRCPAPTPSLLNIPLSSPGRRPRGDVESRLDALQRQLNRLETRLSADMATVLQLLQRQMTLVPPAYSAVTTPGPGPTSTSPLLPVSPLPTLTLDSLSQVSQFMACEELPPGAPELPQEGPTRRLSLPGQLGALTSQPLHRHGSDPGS
Sequence of Cytochrome P450 2C19 (P33261 whole entry): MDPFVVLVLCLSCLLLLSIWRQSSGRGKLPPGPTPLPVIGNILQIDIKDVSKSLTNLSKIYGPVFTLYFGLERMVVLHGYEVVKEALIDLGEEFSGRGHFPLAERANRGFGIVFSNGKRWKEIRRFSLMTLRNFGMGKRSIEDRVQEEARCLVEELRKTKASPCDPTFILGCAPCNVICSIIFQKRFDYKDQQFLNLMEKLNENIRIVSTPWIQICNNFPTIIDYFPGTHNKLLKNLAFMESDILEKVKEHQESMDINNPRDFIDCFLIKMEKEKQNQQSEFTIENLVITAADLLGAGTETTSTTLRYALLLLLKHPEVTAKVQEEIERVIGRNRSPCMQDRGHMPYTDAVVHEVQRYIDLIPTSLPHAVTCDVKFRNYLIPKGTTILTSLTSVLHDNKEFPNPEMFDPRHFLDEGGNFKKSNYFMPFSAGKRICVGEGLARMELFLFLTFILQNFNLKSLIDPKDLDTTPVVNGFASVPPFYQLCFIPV

concentration at 1 h [1]: 13100 ng/mL
Cmax [2]: 226 ng/mL
IC50 (Cytochrome P450 1A2): 13 µM
Vd [3]: 2 L/kg
Cmax [4]: 730 ng/mL
half-life [6]: 0.8 h
bioavailability [7]: 43%
IC50 (Cytochrome P450 2C19): 79 µM
clearance [9]: 12 mL/min/kg
bioavailability [10]: 57%
IC50 (Cytochrome P450 2C8): > 100 µM
Tmax [12]: 2 h
half-life [13]: 2.2 h
IC50 (Cytochrome P450 2D6): > 100 µM
inhibition (INH) [14]: Not Active
solubility [15]: 16.3 mg/mL
Vd [17]: 2 L/kg
solubility [18]: 6.9 mg/mL
Vd [19]: 2 L/kg
Cmax [21]: 705 ng/mL
Structure (SMILES): Cl.NC(=O)[C@@H]1CC[C@H](c2ccc(OCc3ccccc3F)cc2)N1 [RAXATRIGINE HYDROCHLORIDE]
Cp(f) [5]: 23.4 ng/mL
Activity [8]: Non-Toxic
IC50 [11]: 12.6 µM
ED50 (Rattus norvegicus): 0.91 mg/kg
Activity [16]: Toxic
Cp(f) [20]: 1.9 ng/mL
